# Results of several laboratories.
# Compare with care: the assays were run in different laboratories.
# TAOK2: Serine/threonine-protein kinase TAO2 (TAOK2, Homo sapiens, UniProt Q9UL54)
Structure (SMILES),target,assay,system,conditions,measurement,result
O=C(Nc1cccnn1)N1CCN([C@@H]2CCOc3cc(C(F)(F)F)ccc32)CC1,"Apelin receptor (APLNR, Homo sapiens, UniProt P35414)",ligand displacement,,20 µM,inhibition,-1%
COc1ncccc1-c1cnn2ccc(N3CCN(C(=O)OC(C)C)CC3)nc12,TAOK2,"binding, competition with immobilised ligand",,1 µM,remaining binding,64%
CCN(CC)CCCC[C@H](NC(=O)[C@H](CC(C)C)NC(=O)[C@H](C)NC(=O)[C@H](Cc1ccccc1)NC(=O)c1ccc(C(C)(C)C)cc1)C(=O)N[C@@H](CO)C(=O)OC,"Nociceptin receptor (OPRL1, Homo sapiens, UniProt P41146)","ligand displacement, radioligand",,10 µM,remaining binding,76.8%
C#Cc1n[nH]c2c(-c3cn([C@@H](C)c4ccccc4)c(=O)[nH]c3=O)cc(F)cc12,"Mitogen-activated protein kinase 14 (MAPK14, Homo sapiens, UniProt Q16539)","enzyme activity, inhibitor",,0.1 µM,inhibition,2.1%
Cn1cc(-c2cc(F)cc(N3CCn4c(cc5c4CCCC5)C3=O)c2CO)cc(Nc2ccc(N3CCN(C4COC4)CC3)cn2)c1=O,"Phosphatidylinositol 3-kinase catalytic subunit type 3 (PIK3C3, Homo sapiens, UniProt Q8NEB9)","enzyme activity, inhibitor",,0.1 µM,inhibition,-1%
Cc1nn(C)cc1-c1nc2c(N3CCN(Cc4ccc(Cl)cc4)CC3)c(Cl)cnc2[nH]1,"Cyclin-dependent kinase 14 (CDK14, Homo sapiens, UniProt O94921)","binding, competition with immobilised ligand",,1 µM,remaining binding,100%
Cn1cc(-c2cccc(N3CCc4c(sc5c4CC(C)(C)C5)C3=O)c2CO)cc(Nc2ccncn2)c1=O,"Serine/threonine-protein kinase PAK 3 (PAK3, Homo sapiens, UniProt O75914)","enzyme activity, inhibitor",,1 µM,inhibition,-3%
CC[C@H](C)[C@@H](C(=O)O[C@@H](CC(C)C)C(=O)N[C@@H](CC(C)C)C(=O)N[C@@H](C)/C=C/C(=O)N1C(=O)C=C(OC)[C@@H]1C)N(C)C,"Falcipain-3 (FP3, Plasmodium falciparum 3D7, UniProt Q8IIL0)","enzyme activity, inhibitor, fluorescence",,pH 6,kinact/KI,7030 M⁻¹ s⁻¹
COc1cc(Nc2ncc(F)c(Nc3ccc4c(n3)NC(=O)C(C)(C)O4)n2)cc(OC)c1OC,TAOK2,binding,,10 µM,inhibition,88%
Nc1ncc(-c2nc(N3CCOCC3)nc(N3CCOCC3)n2)c(C(F)F)n1,"cGMP-inhibited 3',5'-cyclic phosphodiesterase 3A (PDE3A, Homo sapiens, UniProt Q14432)","enzyme activity, inhibitor",,10 µM,remaining activity,39.1%
C=C(C)[C@@H]1CCC(C)=C[C@H]1c1c(O)cc(CCC)cc1O,"Polyunsaturated fatty acid lipoxygenase ALOX12 (ALOX12, Homo sapiens, UniProt P18054)","enzyme activity in cells, inhibitor",PMNL,10 µM,remaining activity,110%
C#Cc1n[nH]c2c(-c3cn(C(C)c4ccccn4)c(=O)[nH]c3=O)cc(F)cc12 (stereo not drawn),"Phosphatidylinositol 4-phosphate 3-kinase C2 domain-containing subunit alpha (PIK3C2A, Homo sapiens, UniProt O00443)","enzyme activity, inhibitor",,1 µM,inhibition,8.9%
